Measurements from ChEMBL document CHEMBL3085713, “Facile preparation of tetrahydro-5H-pyrido[1,2,3-de]-1,4-benzoxazines via reductive cyclization of 2-(8-quinolinyloxy)ethanones and their antioxidant activity” (Bioorg Med Chem Lett, 2013).
pIC50: −log10 of the molar value.

What was measured:
[1] = Antioxidant activity assessed as ABTS free radical scavenging activity after 3 mins by spectrophotometry; format: functional
Method in brief: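 ABTS (2 mM stock in PBS, pH 7.4) reacted with 70 mM K2S2O8, left in dark at room temperature 15-16 h, then diluted with PBS to absorbance 0.70 ± 0.03 at 734 nm. Sample in DMSO (0.1 mL, range of concentrations) mixed with 1.9 mL radical solution; absorbance read at ambient temperature after 3 min, PBS blank. Scavenging % vs sample-free control; triplicate means; IC50 = concentration scavenging 50%.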

[2] = tested on: Radical scavenging activity; test: Antioxidant activity assessed as DPPH free radical scavenging activity after 30 mins by spectrophotometry; format: functional
Method in brief: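 Sample in DMSO (0.1 mL, range of concentrations) added to 1.9 mL of 0.004% (w/v) DPPH radical in ethanol; incubated at 37 °C, absorbance read at 517 nm after 30 min. Scavenging % = (A control − A test)/A control × 100, control lacking sample. Triplicate, means used; IC50 taken as concentration scavenging 50% of radicals.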

pIC50 [1] | pIC50 [2] | SMILES
4.49 | 4.20 | Cc1cc(C(C)(C)C)c(O)c(C(C)(C)C)c1 [BUTYLATED HYDROXYTOLUENE]
4.75 | 4.28 | Nc1cccc(C2COc3cccc4c3N2CCC4)c1 (stereo not given)
5.03 | 4.35 | COc1cccc(C2COc3cccc4c3N2CCC4)c1 (stereo not given)
4.74 | 4.30 | O=C1O[C@H]([C@@H](O)CO)C(O)=C1O [ASCORBIC ACID]
4.21 | 4.01 | c1cc2c3c(c1)OCC(c1ccc4ccccc4c1)N3CCC2 (stereo not given)
4.28 | 4.12 | c1cc2c3c(c1)OCC(c1cccc4ccccc14)N3CCC2 (stereo not given)
4.32 | 4.01 | Cc1ccc(C2COc3cccc4c3N2CCC4)cc1 (stereo not given)
4.20 | 4.02 | CC1Oc2cccc3c2N(CCC3)C1c1ccccc1 (stereo not given)
4.37 | 4.11 | c1cc2c3c(c1)OCC(c1ccc4c(c1)OCO4)N3CCC2 (stereo not given)
5.00 | 4.35 | Nc1ccc(C2COc3cccc4c3N2CCC4)cc1 (stereo not given)
4.82 | 4.34 | COc1ccccc1C1COc2cccc3c2N1CCC3 (stereo not given)
4.57 | 4.19 | COc1ccc(C2COc3cccc4c3N2CCC4)cc1 (stereo not given)
4.69 | 4.25 | c1csc(C2COc3cccc4c3N2CCC4)c1 (stereo not given)
4.55 | 4.12 | COc1ccc(C2COc3cccc4c3N2CCC4)cc1OC (stereo not given)
4.42 | 4.10 | c1ccc(C2COc3cccc4c3N2CCC4)cc1 (stereo not given)
